Among the data in ChEMBL document CHEMBL4842317, “Discovery of novel 3-hydroxyandrosta-5,7-Diene-17-Carboxylic acid derivatives as anti-inflammatory bowel diseases (IBD) agents” (Eur J Med Chem, 2021) are Activity and inhibition values, retold here.

Data set [1] deals with Mus musculus. Kind of data set: Antiinflammatory activity against DSS-induced colitis C57BL/6 mouse assessed as decrease in p-p65 level in colon at 50 mg/kg, ip administered for 7 days by western blot analysis. It is filed as functional, organism-based. As to conditions: time 7.0 day. The gist of the method: (§1)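 Male C57BL/6 mice, 6 weeks old, 5 per group, given 3.5% DSS solution plus daily intraperitoneal drug (100 μL, in saline/castor oil/ethanol/DMSO 70:10:15:5) for 7 days. Colons collected after sacrifice. IL-1β is normalised per milligram of colonic protein. p-IκB-α and p-p65 in colonic protein are measured by Western blot. Bars give mean + SD.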
On the technique in general: A western blot detects proteins with antibodies after separation by electrophoresis.

The test system of data set [2] is Mus musculus. Description: Antiinflammatory activity against DSS-induced colitis C57BL/6 mouse model assessed as attenuation of colon length shortening at 25 mg/kg, ip administered for 7 days. Format: functional, organism-based. As to conditions: time 7.0 day. An outline of the steps: (§2)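 Male C57BL/6 mice, 6 weeks old, 5 per group, given 3.5% DSS in drinking solution with intraperitoneal drug in saline/castor oil/ethanol/DMSO (70:10:15:5) daily for 7 days. Colons are photographed after sacrifice by cervical dislocation for gross assessment.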

In data set [3] the test system is RAW264.7. Description: Antiinflammatory activity against mouse RAW264.7 cells assessed as decrease in LPS-induced IL-6 mRNA expression at 20 uM in presence of LPS by qRT-PCR analysis. It is filed as functional, cell-based. An outline of the steps: (§3)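 RAW 264.7 cells are grown 12 h in six-well plates, then exposed to LPS (100 ng/ml) plus compound for 8 h. Reverse transcription is followed by SYBR Green qPCR with GAPDH as internal control. Relative expression is calculated by 2^-ΔΔCT versus the untreated control. Mean + SD from three independent experiments.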

The subject of data set [4] is RAW264.7. Description: Antiinflammatory activity against mouse RAW264.7 cells assessed as inhibition of LPS-induced IL-1 beta production measured after 24 hrs in presence of LPS by ELISA. Format: functional, cell-based. To be noted: dose 0.31-20 µM. The gist of the method:
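RAW 264.7 cells are seeded at 2 × 10^5 per well, grown 12 h, and given 100 ng/mL LPS with compound at 0.31 to 20 μM for 24 h. Supernatant IL-1β and IL-6 are quantified by ELISA. Mean + SD, n = 3.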
In general terms: ELISA stands for enzyme-linked immunosorbent assay.

The test system of data set [5] is RAW264.7. Kind of data set: Antiinflammatory activity against mouse RAW264.7 cells assessed as inhibition of LPS-induced NO production at 20 uM after 24 hrs by Griess assay. Format: functional. The gist of the method:
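RAW 264.7 cells (1 × 10^5 cells/mL) are cultured 24 h, stimulated with LPS (100 ng/mL final), and treated with compounds from 100 μM downward for 24 h in DMEM with 10% FBS. Medium nitrite is measured by Griess reaction (sulfanilamide, naphthylethylenediamine, phosphoric acid, 10 min, room temperature, dark). Mean + SD from three independent experiments.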
On the technique in general: The Griess reaction detects nitrite, a stable product of nitric oxide.

Data set [6] deals with RAW264.7. Kind of data set: Inhibition of PI3K/Akt signaling in mouse RAW264.7 cells assessed as inhibition of LPS-induced Akt phosphorylation at 1.25 uM in presence of LPS by western blot analysis. Format: cell-based. An outline of the steps:
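Lysates of LPS-stimulated RAW 264.7 cells (20–30 μg protein) are run on 10% SDS-PAGE, blotted, blocked with 5% milk, probed overnight at 4 °C (1:5,000), then detected with HRP secondary and ECL. Actin, GAPDH or H3 (nuclear fraction) serve as loading controls, with densitometry ratios. Blots are representative of three independent experiments; mean + SD (n = 3).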

For data set [7], the system named is RAW264.7. Description: Cytotoxicity against mouse RAW264.7 cells assessed as reduction in cell viability at 3 to 100 uM incubated for 24 hrs in presence of LPS by MTT assay. As to conditions: raw264.7, 24 h, dose 3-100 µM. It is filed as cell-based. The gist of the method: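 RAW 264.7 cells are seeded at 1.0 × 10^4 per well and incubated overnight. Compounds are added at concentrations from 100 μM downward, with or without LPS (100 ng/mL), for 24 h. MTT (0.5 mg/mL) is added for 4 h and the formazan is dissolved in DMSO for the read-out.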

For data set [8], the system named is RAW264.7. Description: Antiinflammatory activity against mouse RAW264.7 cells assessed as inhibition of LPS-induced iNOS mRNA expression incubated for 8 hrs in presence of LPS by qRT-PCR analysis. Format: functional, cell-based. To be noted: dose 0.31-20 µM. An outline of the steps:
as §3

Data set [9] relates to Mus musculus. Kind of data set: Antiinflammatory activity against DSS-induced colitis C57BL/6 mouse model assessed as attenuation of colon length shortening at 50 mg/kg, ip administered for 7 days. It is filed as functional, organism-based. As to conditions: time 7.0 day. An outline of the steps: as §2
Data set [10] deals with Mus musculus. Description: Antiinflammatory activity against DSS-induced colitis C57BL/6 mouse assessed as decrease in p-IkB alpha level in colon at 25 mg/kg, ip administered for 7 days by western blot analysis. Format: functional, organism-based. To be noted: time 7.0 day. An outline of the steps: as §1
Data set [11] relates to RAW264.7. Kind of data set: Antiinflammatory activity against mouse RAW264.7 cells assessed as decrease in LPS-induced IL-1beta mRNA expression at 20 uM in presence of LPS by qRT-PCR analysis. It is filed as functional, cell-based. An outline of the steps: as §3

As a reminder, the inhibition is the change of the read-out against control, counted positive when it falls.

Calls of active or inactive are those of the source. The calls are words filed in the database; no cut-off is given here.

As to `C[C@]12CC[C@H]3[C@@H](CC=C4C[C@@H](O)CC[C@@]43C)[C@@H]1CC[C@@H]2C(=O)n1ccnc1`, the outcome in [1], in data set [2], in [3], in data set [9], in data set [10] and in data set [11] was Active. Also, the Activity entry was “Dose-Dependent Effect” in [4], “Non-Toxic” in data set [7] and “Dose-Dependent Effect” in [8]. For the same molecule, the inhibition at 20 µM in [5] is 100%. The inhibition result in data set [6] was “Active”.
